Measured values published in ChEMBL document CHEMBL1148584, “Effect of polyamine homologation on the transport and biological properties of heterocyclic amidines” (J Med Chem, 2006).

Experiments:
L1210 [1] = assay: Intracellular level of spermidine in L1210 cells in the presence of DFMO at 20 uM; assay type: functional, cell-based; conditions: Mus musculus
In short: (§1)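 L1210 cells in RPMI 1640/10% FCS with 2 mM aminoguanidine, seeded at 4 × 10⁴ cells/mL. Conjugate, with or without 5 mM DFMO, added at seeding; cells cultured 48 h, washed in cold NaCl, and extracted with 0.2 N HClO₄. Conjugate and free putrescine, spermidine and spermine quantified by ion-pair HPLC (UV 254 nm, fluorescence ex 345/em 455 nm); normalised to protein. Student's t-test, p<0.05.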

[2] = Selectivity for uptake in CHO cell line over CHO-MG cell line at 25 uM; assay type: functional, Cricetulus griseus
In short: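 Ratio of intracellular conjugate level in CHO over CHO-MG cells. Both lines were exposed to conjugate 24 h after seeding at 2 × 10⁵ cells/mL, for 24 h with 2 mM aminoguanidine in the medium. Levels were measured by ion-pair HPLC of perchloric extracts and normalised to protein (nmol/mg).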

CHO-MG [3] = assay: Inhibition of cell growth in CHO-MG cells in the presence of DFMO; assay type: functional, cell-based; conditions: Cricetulus griseus
In short: (§2)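 L1210 cells seeded at 5 × 10⁴ cells/mL with conjugate added at seeding; CHO/CHO-MG plated at 2 × 10³ cells/mL with conjugate added after overnight (24 h). 5 mM DFMO added together with conjugate; medium contains 2 mM aminoguanidine. After 48 h, growth read by MTT formazan absorbance at 540 nm. IC50 is 50% growth inhibition; mean of three determinations.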

L1210 [4] = assay: Inhibition of cell growth in L1210 cells in the presence of DFMO; assay type: functional, cell-based; conditions: Mus musculus; in short: as §2
L1210 [5] = assay: Intracellular level of polyamine in L1210 cells in the presence of DFMO at 20 uM; assay type: functional, cell-based; conditions: Mus musculus; in short: as §1
Phosphodiesterase 1 = Phosphodiesterase 1 (Bos taurus, UniProt Q01061+P14100); assay: Inhibition of bovine calmodulin-activated cAMP dependent phosphodiesterase; assay type: protein assay
In short: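 Crude bovine heart PDE preparation containing calmodulin and Ca²⁺ (0.2 milliunit). Incubated 20 min at 37 °C with 0.1 mM [8-³H]cAMP and graded drug concentrations in 30 mM Tris-HCl, 3 mM MgSO₄, 0.6 mM AMP. Stopped with ZnSO₄; Ba(OH)₂ precipitated AMP with BaSO₄; supernatant radioactivity counted. IC50 is the concentration giving 50% inhibition.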

CHO-MG [6] = assay: Cellular uptake in CHO-MG cells at 25 uM; assay type: ADME, cell-based, Cricetulus griseus; conditions: chinese hamster
In short: (§3)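 CHO (RPMI 1640, 10% FCS, 2 mM aminoguanidine) and CHO-MG (plus L-proline) cells seeded at 2 × 10⁵ cells/mL. Conjugate added 24 h after seeding and cells harvested 24 h later, then washed in cold 0.14 M NaCl and sonicated in 0.2 N HClO₄. Supernatant analysed by ion-pair reversed-phase HPLC (n-octanesulfonate), expressed as nmol/mg protein; mean ± SD of three determinations.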

L1210 [7] = assay: Intracellular level of spermine in L1210 cells in the presence of DFMO at 20 uM; assay type: functional, cell-based; conditions: Mus musculus; in short: as §1
CHO [8] = assay: Cellular uptake in CHO cells at 25 uM; assay type: ADME, cell-based, Cricetulus griseus; conditions: chinese hamster; in short: as §3
L1210 [9] = assay: Intracellular level of putrescine in L1210 cells in the presence of DFMO at 20 uM; assay type: functional, cell-based; conditions: Mus musculus; in short: as §1
L1210 [10] = assay: Intracellular level of spermine in L1210 cells in the absence of DFMO at 20 uM; assay type: functional, cell-based; conditions: Mus musculus; in short: as §1
L1210 [11] = assay: Intracellular level of conjugate in L1210 cells in the absence of DFMO at 20 uM; assay type: functional, cell-based; conditions: Mus musculus; in short: as §1
L1210 [12] = assay: Intracellular level of putrescine in L1210 cells in the absence of DFMO at 20 uM; assay type: functional, cell-based; conditions: Mus musculus; in short: as §1
CHO [13] = assay: Inhibition of cell growth in CHO cells in the presence of DFMO; assay type: functional, cell-based; conditions: Cricetulus griseus; in short: as §2
L1210 [14] = assay: Intracellular level of spermidine in L1210 cells in the absence of DFMO at 20 uM; assay type: functional, cell-based; conditions: Mus musculus; in short: as §1
L1210 [15] = assay: Intracellular level of conjugate in L1210 cells in the absence of DFMO at 25 uM; assay type: functional, cell-based; conditions: Mus musculus; in short: as §1
L1210 [16] = assay: Intracellular level of spermidine in L1210 cells in the presence of DFMO at 25 uM; assay type: functional, cell-based; conditions: Mus musculus; in short: as §1
L1210 [17] = assay: Intracellular level of spermine in L1210 cells in the presence of DFMO at 25 uM; assay type: functional, cell-based; conditions: Mus musculus; in short: as §1
L1210 [18] = assay: Intracellular level of spermidine in L1210 cells in the absence of DFMO at 25 uM; assay type: functional, cell-based; conditions: Mus musculus; in short: as §1
L1210 [19] = assay: Intracellular level of conjugate in L1210 cells in the presence of DFMO at 25 uM; assay type: functional, cell-based; conditions: Mus musculus; in short: as §1
L1210 [20] = assay: Intracellular level of putrescine in L1210 cells in the presence of DFMO at 25 uM; assay type: functional, cell-based; conditions: Mus musculus; in short: as §1
L1210 [21] = assay: Intracellular level of spermine in L1210 cells in the absence of DFMO at 25 uM; assay type: functional, cell-based; conditions: Mus musculus; in short: as §1
L1210 [22] = assay: Intracellular level of putrescine in L1210 cells in the absence of DFMO at 25 uM; assay type: functional, cell-based; conditions: Mus musculus; in short: as §1

| SMILES | Drug uptake (L1210 [1]) | Selectivity ratio [2] | IC50 (CHO-MG [3]) | IC50 (L1210 [4]) | Drug uptake (L1210 [5]) | IC50 (Phosphodiesterase 1) | Drug uptake (CHO-MG [6]) | Drug uptake (L1210 [7]) | Drug uptake (CHO [8]) | Drug uptake (L1210 [9]) | Drug uptake (L1210 [10]) | Drug uptake (L1210 [11]) | Drug uptake (L1210 [12]) | IC50 (CHO [13]) | Drug uptake (L1210 [14]) | also measured |
| --- | --- | --- | --- | --- | --- | --- | --- | --- | --- | --- | --- | --- | --- | --- | --- | --- |
| CC1C[C@]2(C)C(NCCCCN)=Nc3ccccc3[C@@H]2N(C)c2ccccc21 (stereo partly specified) | 0.87 nmol/mg | 1.1 | 24 µM | 54 µM | 8.2 nmol/mg | 116 µM | 3.3 nmol/mg | 9 nmol/mg | 3.6 nmol/mg | 0.7 nmol/mg | 6.3 nmol/mg | 13 nmol/mg | 0.85 nmol/mg | 45 µM | 11 nmol/mg |  |
| CN(c1ccccc1)C1c2ccccc2N=C(NCCCNCCCCN)C1(C)C (stereo unspecified) |  | 1 | > 100 µM |  |  | 30 µM | 3.1 nmol/mg |  | 2.9 nmol/mg |  |  |  |  |  |  | Drug uptake (L1210 [15]): 0.64 nmol/mg; Drug uptake (L1210 [16]): 1.4 nmol/mg; Drug uptake (L1210 [17]): 10 nmol/mg; Drug uptake (L1210 [18]): 21 nmol/mg; Drug uptake (L1210 [19]): 0.66 nmol/mg; Drug uptake (L1210 [20]): 0.12 nmol/mg; Drug uptake (L1210 [21]): 10 nmol/mg; Drug uptake (L1210 [22]): 0.65 nmol/mg |
| OCCCNC1=Nc2ccccc2CC1 |  |  |  |  |  | > 500 µM |  |  |  |  |  |  |  |  |  |  |
| CNc1cccc2c1[C@H](C)C[C@]1(C)C(NCCCCN)=Nc3ccccc3[C@H]21 | 2.1 nmol/mg | 1.1 | 30 µM | 56 µM | 8.2 nmol/mg | 70 µM | 7.2 nmol/mg | 10 nmol/mg | 8.1 nmol/mg | 1 nmol/mg | 8.9 nmol/mg | 23 nmol/mg | 1.6 nmol/mg | 57 µM | 14 nmol/mg |  |
| NCCCNCCCCNCCCN [SPERMINE] |  |  | > 100 µM |  |  | > 500 µM |  |  |  |  |  |  |  |  |  |  |
